The values that follow come from ChEMBL document CHEMBL1126099, “Synthesis and biological characterization of alpha-(4-fluorophenyl)-4-(5-fluoro-2-pyrimidinyl)-1-piperazinebutanol and analogues as potential atypical antipsychotic agents” (J Med Chem, 1992).

For assay [1], the target named is T1, Adrenergic receptor alpha-1 (Rattus norvegicus, UniProt P15823+P23944+P43140).
T1 sequence (P15823 whole entry): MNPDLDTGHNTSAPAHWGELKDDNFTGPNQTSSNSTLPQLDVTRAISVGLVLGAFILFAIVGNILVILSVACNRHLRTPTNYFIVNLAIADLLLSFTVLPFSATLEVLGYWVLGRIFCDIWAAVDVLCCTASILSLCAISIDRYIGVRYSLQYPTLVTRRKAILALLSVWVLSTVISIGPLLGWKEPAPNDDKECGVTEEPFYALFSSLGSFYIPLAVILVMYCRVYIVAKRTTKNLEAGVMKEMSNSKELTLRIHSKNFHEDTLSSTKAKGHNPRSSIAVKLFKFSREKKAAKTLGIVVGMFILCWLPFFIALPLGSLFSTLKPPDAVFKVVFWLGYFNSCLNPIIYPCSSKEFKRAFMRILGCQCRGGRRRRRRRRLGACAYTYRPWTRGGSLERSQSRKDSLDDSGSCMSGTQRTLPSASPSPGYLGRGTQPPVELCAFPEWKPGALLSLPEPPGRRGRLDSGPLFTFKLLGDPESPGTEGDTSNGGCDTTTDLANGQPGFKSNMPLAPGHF
T1 sequence (P23944 whole entry): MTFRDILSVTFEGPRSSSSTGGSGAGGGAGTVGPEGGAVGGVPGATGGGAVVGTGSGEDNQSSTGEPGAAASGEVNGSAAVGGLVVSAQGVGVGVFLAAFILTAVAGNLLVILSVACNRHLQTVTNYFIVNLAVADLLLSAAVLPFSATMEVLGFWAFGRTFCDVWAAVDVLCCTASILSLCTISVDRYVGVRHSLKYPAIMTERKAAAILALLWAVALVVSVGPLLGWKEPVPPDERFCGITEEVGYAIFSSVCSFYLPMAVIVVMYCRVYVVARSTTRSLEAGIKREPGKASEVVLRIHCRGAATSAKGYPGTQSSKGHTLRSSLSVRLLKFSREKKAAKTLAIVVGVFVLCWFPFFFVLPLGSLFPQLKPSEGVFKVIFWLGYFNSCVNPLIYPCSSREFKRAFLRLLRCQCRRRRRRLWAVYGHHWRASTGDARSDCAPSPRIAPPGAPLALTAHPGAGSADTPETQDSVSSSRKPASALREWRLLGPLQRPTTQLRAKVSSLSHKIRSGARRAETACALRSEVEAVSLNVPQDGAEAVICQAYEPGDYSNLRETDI
T1 sequence (P43140 whole entry): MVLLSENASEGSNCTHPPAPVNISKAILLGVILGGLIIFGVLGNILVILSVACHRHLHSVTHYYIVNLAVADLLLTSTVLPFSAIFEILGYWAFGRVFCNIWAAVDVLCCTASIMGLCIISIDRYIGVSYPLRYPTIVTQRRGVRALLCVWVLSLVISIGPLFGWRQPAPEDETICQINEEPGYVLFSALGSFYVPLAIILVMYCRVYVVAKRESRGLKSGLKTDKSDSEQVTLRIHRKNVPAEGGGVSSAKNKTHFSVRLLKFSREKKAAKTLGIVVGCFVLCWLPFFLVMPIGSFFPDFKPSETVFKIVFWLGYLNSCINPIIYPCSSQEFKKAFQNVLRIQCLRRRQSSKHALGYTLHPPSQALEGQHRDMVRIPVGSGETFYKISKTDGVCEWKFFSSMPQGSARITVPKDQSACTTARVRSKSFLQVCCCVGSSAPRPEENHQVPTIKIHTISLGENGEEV
Briefly: Inhibition of [3H]WB-4101 binding to rat cortical Alpha-1 adrenergic receptor in vitro. The format is protein assay. Summed up:
(§1)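 Competition binding against tritiated radioligand. Test drug was run at five concentrations in a single experiment, and IC50 (nM) was derived from displacement.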

The target in assay [2] is T1, Adrenergic receptor alpha-1. Briefly: Inhibitory concentration against radioligand [3H]-WB- 4101 binding to rat cortical Alpha-1 adrenergic receptor. It is filed as protein assay. Summed up:
as §1

For assay [3], the species on record is Mus musculus. Briefly: Effective dose for inhibition of norepinephrine induced lethality in mouse. It is filed as functional.
The species named for assay [4] is Mus musculus. Put plainly: Effective dose for inhibition of physostigmine induced lethality in mouse. It is filed as functional.
In assay [5] the test system is Rattus norvegicus. Briefly: Bmax (D2 receptor number) was determined after peroral administration of 15 mg/Kg in rats qd for 29 days. It is filed as functional. An outline of the steps:
(§2)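 Rats dosed orally once daily for 29 days with vehicle or test drug. Striatal D2 receptor number (Bmax, fmol/mg protein) and affinity (KD, pM) were then measured. Values are mean ± SEM for the number of preparations, with significance versus vehicle by Student's t-test (p < 0.05).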

The subject of assay [6] is Rattus norvegicus. Briefly: Bmax (D2 receptor number) was determined after peroral administration of 30 mg/Kg in rats qd for 29 days. The format is functional. Summed up: as §2
In assay [7] the test system is Rattus norvegicus. Put plainly: Effective in vivo peroral dose against induction of catalepsy in rats. It is filed as functional.
The species entered for assay [8] is Rattus norvegicus. Put plainly: Effective dose for ethanol potentiation in rats. The format is functional.
The species entered for assay [9] is Rattus norvegicus. Briefly: Effective dose for inhibition of spontaneous motor activity in rats. It is filed as functional.
The species named for assay [10] is Rattus norvegicus. Put plainly: Effective dose for motor incoordination in rats was determined by rotarod method. The format is functional.
The subject of assay [11] is Rattus norvegicus. Put plainly: Effect of chronic administration at a peroral dose of 30 mg/Kg qd for 29 days on D2 receptor binding in rat striata. The format is functional, organism-based. An outline of the steps: as §2
Assay [12] relates to Rattus norvegicus. Put plainly: Effect of chronic administration at a peroral dose of 15 mg/Kg qd for 29 days on D2 receptor binding in rat striata. The format is functional, organism-based. Summed up:
as §2

For assay [13], the species on record is Rattus norvegicus. Briefly: Inhibition of apomorphine-induced stereotypy in rats via peroral route. It is filed as functional. To be noted: Rattus norvegicus, po; read-out: ED50.
Assay [14] addresses T1, Adrenergic receptor alpha-1. Briefly: In vitro inhibitory concentration against radioligand [3H]WB-4101 binding to rat cortical alpha-1 adrenergic receptor. It is filed as protein assay.
Assay [15] is filed under the species Rattus norvegicus. Briefly: Effective peroral dose for inhibition of conditioned avoidance response in rats. To be noted: po. It is filed as functional.
Assay [16] has as its target Sigma non-opioid intracellular receptor 1 (Rattus norvegicus, UniProt Q9R0C9). Briefly: Compound was tested in vitro for its ability to displace radioligand (+)-[3H]-3-PPP from rat cortical sigma receptor.
In the next assay the target is D(2) dopamine receptor (Rattus norvegicus, UniProt P61169). Put plainly: Inhibitory concentration against radioligand [3H]spiperone binding to rat striatal Dopamine receptor D2. An outline of the steps: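 [3H]Spiperone displacement at the D2 receptor. Each value comes from a single experiment in which displacement of the tritiated ligand was measured at five concentrations of test drug, and an IC50 in nM was derived from that.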
D(2) dopamine receptor, sequence (P61169 whole entry): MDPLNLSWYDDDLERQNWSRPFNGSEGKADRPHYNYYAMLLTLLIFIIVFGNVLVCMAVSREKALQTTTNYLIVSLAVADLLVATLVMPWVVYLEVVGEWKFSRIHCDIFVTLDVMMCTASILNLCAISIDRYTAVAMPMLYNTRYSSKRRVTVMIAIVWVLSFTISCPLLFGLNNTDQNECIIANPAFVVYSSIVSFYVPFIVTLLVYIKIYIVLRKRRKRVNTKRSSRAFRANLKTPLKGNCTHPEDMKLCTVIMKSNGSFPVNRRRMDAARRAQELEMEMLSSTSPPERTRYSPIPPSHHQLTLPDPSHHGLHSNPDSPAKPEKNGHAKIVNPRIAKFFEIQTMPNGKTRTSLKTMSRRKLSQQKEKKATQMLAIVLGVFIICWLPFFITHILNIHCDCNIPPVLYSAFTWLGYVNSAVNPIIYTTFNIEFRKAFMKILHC

Sigma non-opioid intracellular receptor 1, sequence (Q9R0C9 whole entry): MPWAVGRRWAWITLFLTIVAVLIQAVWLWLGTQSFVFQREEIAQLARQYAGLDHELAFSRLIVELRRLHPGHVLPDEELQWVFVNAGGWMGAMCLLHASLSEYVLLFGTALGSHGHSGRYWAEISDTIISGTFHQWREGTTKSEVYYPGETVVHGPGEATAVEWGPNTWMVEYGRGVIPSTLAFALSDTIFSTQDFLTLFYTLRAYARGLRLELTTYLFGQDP

What is called IC50 is the concentration that inhibits the measured activity by half. As a reminder, the ED50 is the dose that gives a 50% effect, or the effect in half of the subjects. One may read the Kd as the concentration at which binding is half-saturated. Consider `OC(CCCN1CCN(c2ncc(F)cn2)CC1)c1ccc(F)cc1` (stereo in doubt; 16) [BMY-14802], for which the concentration for half-maximal inhibition (IC50) in assay [1] was 520 nM; in assay [2] it was 460 nM. The 50% effective dose (ED50) in the assay listed under Mus musculus [3] was > 100 mg/kg; in the assay listed under Mus musculus [4], > 100 mg/kg; in the assay on Rattus norvegicus [7] it was >100 mg/kg; in the assay filed under Rattus norvegicus [8], 20.1 mg/kg; in the assay listed under Rattus norvegicus [9] it was 87.3 mg/kg; in the assay filed under Rattus norvegicus [10], 43.5 mg/kg. In the assay listed under Rattus norvegicus [13], the median effective dose (ED50) is 33 mg/kg. The figures for the Bmax in the assay on Rattus norvegicus [5] and with Rattus norvegicus [6] were 233 fmol/mg protein and 212 fmol/mg protein, respectively. Also, the figures for the Kd in the assay with Rattus norvegicus [11] and in the assay with Rattus norvegicus [12] were 0.101 nM and 0.121 nM, respectively.

Take `O=C(CCN1CCN(c2ncc(F)cn2)CC1)c1ccc(F)cc1`: the IC50 in assay [14] came to 523 nM; in assay [16], 69 nM. Moreover, the median effective dose (ED50) in the assay filed under Rattus norvegicus [15] and in the assay filed under Rattus norvegicus [13] was > 100 mg/kg each time.

Consider `O[C@H](CCCN1CCN(c2ncc(F)cn2)CC1)c1ccc(F)cc1`, for which the 50% inhibitory concentration (IC50) in assay [2] is 610 nM; on D(2) dopamine receptor, > 1000 nM. The 50% effective dose (ED50) in the assay with Rattus norvegicus [7] (Rattus norvegicus, po, read-out: ED50) came out at 11.4 mg/kg; in the assay listed under Rattus norvegicus [13], 44 mg/kg.
